In the library only some 2.2% were active in any assay of this set; here they are far more common.
b-catenin transl: beta-catenin nuclear translocation modulation; HeLa beta-catenin nuclear translocation, immunofluorescence imaging; nuclear translocation activity, % at 5 µM; actives 0.3% (n = 190,000); AID 1665;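 active = nuclear translocation activity above 50% at 5 µM, with a well cell count of 50 or more; inconclusive = wells under 50 cells across six images, flagged as toxic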;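 note: per-cell ratio of nuclear to cytoplasmic median beta-catenin stain intensity; plate controls were DMSO negative control for no effect and GSK-3 inhibitor IX positive control for full effect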
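Test system: HeLa cells, endogenous beta-catenin; Compound: single 5 µM dose plus 0.02–20 µM confirmation series; Times: compound exposure 24 h at 37°C; Signal: fluorescence imaging of beta-catenin antibody stain plus DAPI; Read-out: % activation, nuclear-to-cytoplasmic median beta-catenin signal ratio per cell.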
APP 5UTR inh: APP translation inhibition. SH-SY5Y APP 5'UTR-luciferase reporter, luminescence. inhibition, % at 2 µM. actives 0.82% (n = 190,000);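 active = inhibition above a set limit, derived from the sample mean plus 3 SD, cut at about 45% in these data; inconclusive = one replicate passes the limit while the other fails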
BaF3 parental: parental Ba/F3 viability inhibition as JAK2V617F counter-screen | inhibition, % at 5.6 µM | actives 1.1% (n = 220,000) | AID 1486 | CellTiter-Glo ATP luminescence;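 active = inhibition above a per-campaign cutoff, the mean inhibition of all tested compounds plus 3 SD, cut at about 27% in these data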;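 note: 0% = DMSO wells and 100% = JAK Inhibitor I control wells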
IEC-6 cytotox: kills IEC-6 intestinal cells in KLF5 counter-screen; IEC-6 cytotoxicity, luminescence viability; inhibition, % at 5 µM; actives 0.78% (n = 290,000); in the data active = inhibition above about 22%;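 note: 0% = plate median of test compound wells and 100% = cytotoxic reference compound wells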
Ba/F3 V617F tox: lowers viability of Ba/F3 cells expressing EpoR and JAK2V617F. inhibition, % at 5.6 µM. ATP luminescence. actives 1.1% (n = 220,000);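 active = inhibition above the campaign mean plus 3 SD over all tested compounds, cut at about 24% in these data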;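 note: cytokine-independent growth of Ba/F3 cells driven by EpoR plus mutant JAK2; 0% = DMSO-treated cells and 100% = JAK inhibitor I control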
MT stabilizer: microtubule stabilization, imaging screen; AID 2205; actives 0.83% (n = 200,000); HeLa tubulin immunostaining HCS, 24 h; share of cells brighter than vehicle mean+2SD; % tubulin-high responders, % at 10 µM;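 active = plate Z-score above 3 for both tubulin-high and condensed-nucleus cell shares, with cell loss under 80%, at 10 µM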;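 note: anti alpha tubulin signal scored within the nucleus-defined area of each cell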
Active calls of the source: *; ? = inconclusive; / = no result given.

SMILES	b-catenin transl	APP 5UTR inh	BaF3 parental	IEC-6 cytotox	Ba/F3 V617F tox	MT stabilizer
CCNC(=O)Nc1ccc(OC)cc1OC	-4.2	49.8*	0.6	-2.4	-0.4	5.1
COc1cccc(C2=NOC(C(=O)NCc3ccccc3)C2)c1 (stereo not given)	131.1*	20.0	4.9	9.6	1.6	18.9*
COc1cc(/C=C/C(=O)O)cc(S(=O)(=O)NCc2ccco2)c1OC	-0.4	-13.7	90.0*	0.5	1.4	2.8
COc1cccc(NC(=O)CCC(=O)Nc2ccc3nc(N4CCOCC4)cc(C)c3c2)c1	/	/	/	2.8	/	/
Cc1ccc(S(=O)(=O)N(C)CC(=O)N2CCN(Cc3ccccc3)CC2)cc1	/	/	/	-11.3	/	/
CN1/C(=C\C=[N+](C)c2ccccc2)C(C)(C)c2ccccc21	/	9.7	65.6*	4.8	75.3*	1.4
O=C(CCc1ccc(S(=O)(=O)NCCc2ccccc2)cc1)Nc1ccc2c(c1)OCCO2	-0.9	75.1*	5.4	0.1	-0.5	8.2
CN(C)c1nc(Nc2ccc(F)cc2)nc(Oc2ccc(F)cc2)n1	/	/	/	-4.5	/	/
Cc1ccc2[nH]c(CSc3ccccc3)cc(=O)c2c1	/	/	/	8.1	/	/
COc1ccc(C(=O)NN(C)c2nc(C(F)(F)F)nc3ccccc23)cc1	158.2*	94.8*	95.2*	95.8*	95.5*	8.0
Cc1ccc(NS(=O)(=O)c2c(C(=O)N3CCCC3)c(C)n(C)c2C)cc1	/	/	/	-5.4	/	/
C=CCn1c(=O)c2ccccc2n2c(SCC(C)=O)nnc12	/	/	/	-0.5	/	/
Cc1ccc2c(C)c(C(=O)N3CCN(c4ncccn4)CC3)oc2c1C	/	/	/	0.8	/	/
O=C(Nc1ccc2c(c1)OCO2)c1ccc(NC2CC2)c([N+](=O)[O-])c1	7.5	-26.5	1.4	3.1	-1.9	27.8*
COc1cccc(-c2nnc3n2N=C(c2cc(OC)ccc2OC)CS3)c1	-1.7	-8.8	0.1	-3.9	-1.1	3.7
Cc1cc(C(=O)Cn2nnc3ccccc3c2=O)c(C)n1-c1ccccc1F	-2.1	-197.4	51.8*	-1.5	46.4*	1.2
N=c1ccn(Cc2c(Cl)cccc2Cl)cc1	1.2	/	62.9*	-8.5	74.6*	/
Cc1ccc2c(c1)CCCN2C(=O)c1ccc2c(c1)OCO2	-0.2	-10.9	29.6*	2.1	28.8*	2.8
O=C1c2cccc3cc([N+](=O)[O-])cc(c23)C(=O)N1c1ccccc1O	1.0	11.9	29.4*	5.1	13.8	4.3
Cc1ccccc1N=C/C=C1\N(C)c2ccccc2C1(C)C	-0.1	-13.9	47.7*	-1.2	0.8	1.5
Cc1cccc(-c2nnn3c2nc(NCCc2ccc(S(N)(=O)=O)cc2)c2ccccc23)c1	-6.3	-17.3	3.9	-6.2	-0.3	6.6
Cc1noc(C)c1CSc1nc2ccccc2c(=O)n1-c1ccc(Cl)cc1	/	10.5	10.6	-4.6	1.7	40.5*
COc1ccc(-c2nn(-c3ccccc3)cc2/C=N/n2cnnc2)cc1OC	/	-1.4	2.6	-0.2	-2.1	2.3
O=C(C[n+]1cc(-c2ccc(Cl)cc2)n2c1CCCCC2)c1ccccc1	-0.3	/	43.1*	-6.2	27.8*	/
Nc1c(Cl)ncnc1N/N=C/c1ccnc2ccccc12	0.2	-23.5	6.0	1.1	1.0	1.1
SMILES	b-catenin transl	APP 5UTR inh	BaF3 parental	IEC-6 cytotox	Ba/F3 V617F tox	MT stabilizer
COc1ccccc1-c1nn2c(-c3ccccc3Cl)nnc2s1	-1.8	/	/	/	/	/
CCCCC(=NCCc1c(C)[nH]c2ccccc12)C1=C(O)CC(c2ccccc2)CC1=O (stereo not given)	50.5*	5.1	5.4	0.4	0.5	9.4
COc1ccc(N2CC(O)(c3ccc(OC(F)F)cc3)[N+]3=C2CCCC3)cc1 (stereo not given)	0.2	9.4	7.1	4.7	1.0	2.0
COc1ccc(C(=O)N/N=C\c2coc3ccccc3c2=O)cc1	-2.8	/	0.3	-7.1	-2.5	/
C=C1CCC[C@]2(C)C[C@H]3OC(=O)C(CNC(C)(CO)CO)[C@H]3CC12 (stereo not given in full)	/	/	/	3.7	/	/
Clc1ccc(CN2CCCCCCC2)cc1Cl	0.0	-5.9	-3.3	-9.5	-0.5	3.1
CC(C)(C)Nc1nc(C(N)=O)nc(N2CCOCC2)n1	/	60.0*	1.4	8.6	-1.4	3.6
COc1ccc(/C=N/NC(=O)c2cccnc2)cc1CSc1nc2ccccc2s1	153.0*	54.5*	8.5	21.2	4.8	12.9
Fc1ccc(COc2ccc3ccccc3c2CNc2nn[nH]n2)cc1	9.4	-6.0	1.9	3.6	-3.4	3.9
O=C(Nc1ncc(Cc2ccc(SC(F)F)cc2)s1)c1ccccc1	1.8	86.2*	3.4	0.8	-1.8	33.6*
COc1cccc(-c2nc(-c3ccccc3)nc(N3CCN(C)CC3)c2C#N)c1	50.5*	0.9	2.3	-1.4	-1.2	18.6*
O=C(CN1CCN(S(=O)(=O)c2ccc(F)cc2)CC1)Nc1ccc(Cl)cn1	/	/	/	-3.1	/	/
O=C(O)c1ccccc1Nc1ccc([N+](=O)[O-])cc1	5.6	-2.5	44.3*	20.3	44.7*	7.2
CCO/N=C/c1ccc(OC)c(Oc2nc(OC)cc(OC)n2)c1	1.3	-36.3	2.9	-5.5	-4.0	5.9
COc1ccc(CCNC(=O)c2coc(=O)c(Br)c2)cc1	/	/	/	-3.4	/	/
Cc1ccc(NC(=O)CC(C)CC(=O)NCc2ccccc2)cc1Cl (stereo not given)	/	/	/	4.6	/	/
CCOc1cc(/C=C2/NC(=O)N(Cc3ccccc3F)C2=O)ccc1O	-0.4	25.1	72.4*	3.3	95.2*	3.9
CC(CC(=O)Nc1ccccc1)NCCCN1CCCC1=O (stereo not given)	/	/	/	-7.6	/	/
COc1ccc(OC)c(NC(=O)Nc2nnc(N3CCC(C)CC3)s2)c1	0.7	47.7*	9.8	1.0	3.3	4.5
Nn1cnnc1N/N=C/c1cc(Br)cc(Br)c1O	2.6	15.6	2.8	30.6*	9.2	3.5
Cc1nnsc1C(=O)N/N=C/c1ccc2ccccc2c1O	4.0	76.3*	4.4	0.7	-1.8	7.1
O=C(NNc1c2ccccc2nc2ccccc12)c1ccc(O)cc1O	-0.6	-12.5	76.7*	5.3	72.2*	3.0
O=C(NCCCCc1ccccc1)c1ccccc1	-0.3	21.3	1.9	-0.6	-0.9	1.9
O=C(NCCCN1CCOCC1)c1ccccc1	-1.6	-14.2	39.5*	-2.5	-3.2	0.9
COc1cc(C(=O)N2CCCc3ccccc32)cc(OC)c1OC	53.3*	-9.7	-0.4	-2.1	2.5	38.7*
CCCc1nnc(SCC(=O)Nc2nc(C)cs2)n1CCOC	/	/	/	-1.8	/	/
COc1ccc(S(=O)(=O)Cc2ccc(C(=O)N3CCN(c4cccc(C)c4C)CC3)o2)cc1	0.9	-14.5	4.5	2.2	0.9	22.3*
CCc1c(C)nc2ncnn2c1NCCc1ccc(Cl)cc1	3.2	4.9	38.6*	6.9	18.1	4.1
COC(=O)c1ccc(COc2cccc3c2OC(C)(C)C3)cc1	/	/	/	13.6	/	/

Screening data from PubChem BioAssay.
